Results on six compounds are retold here after ChEMBL document CHEMBL1139467, “Specific targeting highly conserved residues in the HIV-1 reverse transcriptase primer grip region. Design, synthesis, and biological evaluation of novel, potent, and broad spectrum NNRTIs with antiviral activity” (J Med Chem, 2005).

Data set [1] can be described thus: Cytotoxicity against mouse NSO cells by MTT assay. The format is cell-based. As to conditions: read-out: TC50 (the source's name). In short, it runs like this:
(§1)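 MTT assay run separately on NSO murine, Daudi human and 3T3 murine fibroblast cell lines and on normal human lymphocytes. Blank was subtracted from OD at 570 nm and results are reported as OD × 1000. SD was stated as never exceeding 5% of the mean.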

Data set [2] is described as follows: Inhibition of HIV1 RT. The arrangement: species or system Human immunodeficiency virus 1. Summed up:
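RNA-dependent DNA polymerase assay using 2–4 nM RT, poly(rA)/oligo(dT) 10:1 (0.3 µM 3'-OH ends) and 10 µM [3H]-dTTP, in 50 mM Tris-HCl pH 7.5 with 1 mM DTT, 0.2 mg/mL BSA, 4% glycerol and 10 mM MgCl2, at 37 °C. Acid-precipitable radioactivity was counted. Ki came from Lineweaver–Burk and Dixon plots over 0.2–5 Ki, in triplicate.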

Data set [3] in a line: Selectivity index, ratio of CC50 for C8166 cells to IC50 for HIV-3B infected C8166 cells. The format is functional. In short, it runs like this: (§2)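 C8166 CD4+ T cells acutely infected with lymphocyte-tropic HIV-1 IIIB (titre as TCID50). EC50 is the drug concentration giving 50% survival of infected cells relative to uninfected untreated controls. CC50 comes from an MTT reduction assay on uninfected C8166 cells as 50% survival. SI = CC50/EC50. AZT serves as the treated control, run in parallel.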

Data set [4] can be described thus: Cytotoxicity against human lymphocytes by MTT assay. Type of data set: cell-based, Lymphocyte. As to conditions: read-out: TC50 (the source's name). In short, it runs like this:
as §1

Data set [5] addresses Human immunodeficiency virus type 1 reverse transcriptase (Human immunodeficiency virus 1, UniProt Q72547, L100I). Put plainly: Inhibition of HIV1 RT L100I mutant.
The target of data set [6] is Human immunodeficiency virus type 1 reverse transcriptase (Human immunodeficiency virus 1, UniProt Q72547, Y188L). Put plainly: Inhibition of HIV1 RT Y188L mutant.
The nature of data set [7]: Cytotoxicity against mouse 3T3 cells by MTT assay. Type of data set: cell-based. As to conditions: NIH3T3 cells, read-out: TC50 (the source's name). In short, it runs like this: as §1
Data set [8] deals with Human immunodeficiency virus type 1 reverse transcriptase (Human immunodeficiency virus 1, UniProt Q72547, K103N). Put plainly: Inhibition of HIV1 RT K103N mutant.
A short description of data set [9]: Selectivity index, ratio of CC50 for monocyte-macrophages to EC50 for HIV1-3 Ba-L infected macrophages. The format is functional. Summed up:
(§3)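 Macrophages from PBMC (10^6/mL) after 7 days adherence in RPMI-1640 with 20% heat-inactivated FCS at 37 °C, 5% CO2; nonadherent cells washed off (>95% pure). Cells are infected with monocytotropic HIV-1 Ba-L. EC50 is 50% reduction of supernatant p24 antigen measured by ELISA kit. CC50 is 50% survival of uninfected macrophages. SI = CC50/EC50. AZT is the parallel control.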

The target of data set [10] is Human immunodeficiency virus type 1 reverse transcriptase (Human immunodeficiency virus 1, UniProt Q72547, V106A). Put plainly: Inhibition of HIV1 RT V106A mutant.
For data set [11], the system named is Human immunodeficiency virus 1. Put plainly: Inhibition of HIV1-3B replication in C8166 cells. The format is functional, organism-based. As to conditions: Human immunodeficiency virus 1, 3B. In short, it runs like this: as §2
Data set [12] can be described thus: Cytotoxicity against macrophages. Type of data set: cell-based, Macrophage. As to conditions: human. In short, it runs like this:
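Macrophages came from PBMC seeded at 10^6/mL in RPMI-1640 with 20% heat-inactivated FCS, kept 7 days at 37 °C in 5% CO2, then washed to remove nonadherent cells. Purity was >95% by nonspecific esterase. CC50 is the concentration giving 50% survival relative to uninfected untreated macrophages, derived by the median effect equation.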

Data set [13] deals with Human immunodeficiency virus type 1 reverse transcriptase (Human immunodeficiency virus 1, UniProt Q72547, Y181I). Put plainly: Inhibition of HIV1 RT Y181I mutant.
The test system of data set [14] is Human immunodeficiency virus 1. Put plainly: Reduction of HIV1-p24 antigen production in HIV1-3 Ba-L infected macrophages. Type of data set: functional, organism-based. As to conditions: Human immunodeficiency virus 1, Ba-L. Summed up: as §3
Data set [15] in a line: Cytotoxicity against C8166 cells by MTT assay. Type of data set: cell-based. As to conditions: human. Summed up:
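MTT reduction to formazan, read by spectrophotometry, in uninfected C8166 cells (a CD4+ T-cell line carrying an HTLV-I genome). CC50 is the concentration giving 50% survival relative to uninfected untreated control cells. It was derived with the median effect equation from pooled values within the 5–95% effective range.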

The nature of data set [16]: Cytotoxicity against human Daudi cells by MTT assay. The format is cell-based. As to conditions: read-out: TC50 (the source's name). Summed up: as §1
The subject of data set [17] is Human immunodeficiency virus type 1 reverse transcriptase (Human immunodeficiency virus 1), Q72547 [K103N]. Put plainly: Inhibition of HIV1 RT K103N mutant at 100 uM. Also noted: scale not given: the % may be the effect or the level left.
Data set [18] concerns Human immunodeficiency virus type 1 reverse transcriptase (Human immunodeficiency virus 1), Q72547 [Y181I]. Put plainly: Inhibition of HIV1 RT Y181I mutant at 100 uM.
In data set [19] the test system is Human immunodeficiency virus 1. Put plainly: Inhibition of HIV1 RT at 100 uM.

For `CCC1(c2ccc(COc3ccccc3)cc2)Oc2ccccc2-n2cccc2C1=O` (racemic), the CC50 in [1] amounted to 810 µM; in data set [4], 810 µM; in [7], 820 µM; in data set [12], 16.8 µM; in data set [15], 9.7 µM; in data set [16], 850 µM. The IC50 in data set [2] is 0.15 µmol; in [5] it was 0.2 µmol; in [6], 2.3 µmol; in data set [8], 0.4 µmol; in [10] it was 0.8 µmol; in data set [13] it was 0.7 µmol. The Selectivity index in [3] is on record as 117; in data set [9], 8400. Further, the EC50 came out at 0.083 µM in data set [11] and 0.002 µM in data set [14].

For the compound `CCC1(c2cccc(Cl)c2)Oc2ccccc2-n2cccc2C1=O` (racemic), the CC50 in data set [1] came to 81 µM; in data set [4], 82 µM; in [7] it was 81 µM; in [15] it was 7.5 µM; in data set [16] it was 84 µM. The IC50 was 0.036 µmol in data set [2]; 0.6 µmol in [5]; 0.5 µmol in [6]; 0.2 µmol in [10]; 0.8 µmol in data set [13]. For the same compound, in data set [3], the Selectivity index is less than 3.7. In [11], the EC50 was more than 2 µM. In [17], this compound yielded an Activity of less than 10%.

On to `CCC1(c2ccc(I)cc2)Oc2ccccc2-n2cccc2C1=O` (racemic), for which the IC50 turned out to be 1.2 µmol in data set [2], 1.8 µmol in data set [5], 27 µmol in data set [6] and 17.3 µmol in data set [10]. Further, in [17], the Activity was less than 10%. In addition, the inhibition in data set [18] is less than 10%.

For the compound `CCC1(c2cccc(COc3ccccc3)c2)Oc2ccccc2-n2cccc2C1=O` (racemic), the IC50 was 0.8 µmol in data set [2]; 1.5 µmol in data set [5]; 10 µmol in [6]; 4.9 µmol in data set [8]; 8.3 µmol in [10]. Moreover, the inhibition in data set [18] is less than 10%.

`CCC1(c2ccc(/C=C/c3ccccc3)cc2)Oc2ccccc2-n2cccc2C1=O` (racemic): the inhibition in data set [19] was less than 10%.

On to `CCC1(c2cccc(N=[N+]=[N-])c2)Oc2ccccc2-n2cccc2C1=O` (racemic), for which, in data set [19], the inhibition was less than 10%.
